The test system of the data set is MS2 coat protein. Put plainly: apparent Kd, MS2 coat protein; higher = weaker binding; RNA-MaP array; FMN 200 µM where present. Summed up:
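The titrant was SNAP-549-labelled MS2 coat protein, run from 0.7 or 1.5 nM in doubling steps to 3 µM. It was applied to designs transcribed by stalled E. coli RNA polymerase on Illumina sequencing-chip clusters, without ligand first and then with constant ligand, in 100 mM Tris-HCl pH 7.5, 80 mM KCl, 4 mM MgCl2, BSA, DTT, yeast tRNA and Tween-20. The apparent Kd is the median of filtered per-cluster binding-curve fits, with green signal normalised to red-channel RNA signal and control-cluster median Fmax.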

[1] abbreviates: designed as: ON switch for flavin mononucleotide, no ligand.
[2] abbreviates: ligand present: flavin mononucleotide, designed as: ON switch for flavin mononucleotide.
Where [3] appears, read: designed as: OFF switch for flavin mononucleotide, no ligand.
The mark [4] stands for this setting: ligand present: flavin mononucleotide, designed as: OFF switch for flavin mononucleotide.

“CUGAGCAAUCAAGGAUAUCACGUCGAUUAGACGUGAGAAGGUGAUCAUCACAUGAGGAUCACCCAUGUGUUACAUGGAGCUCAG”: the “apparent Kd” value under setting [1] amounted to 1170 nM and the “apparent Kd” value under setting [2] was 218 nM.
On to “CGGUGACUGGUGAGGAUAUCGUGUUCGAAAGAACGUGAGAAGGCACAUGAGGAUCACCCAUGUGAUCCUCAUCG”, for which the “apparent Kd” value reads like this: under setting [3], 26.1 nM; under setting [4], 163 nM.
As to “AAAAAGUCAGGAUAUCGAAAAAAAAAAAAAAAAAAAAAAAACGAGAAGGGACAUGAGGAUCACCCAUGUAAAAA”, the “apparent Kd” value under setting [3] came to 63.7 nM and the “apparent Kd” value under setting [4] stood at 69.6 nM.
Regarding “AGCUGGUGACAGCAUCGAGCAAAACAUGAGGAUCACCCAUGUAGAAGGCUGUACGGUUACCGUACAGAGGAUAUACAAAGCUCG”, the “apparent Kd” value by setting is: under setting [3], 6.35 nM; under setting [4], 8.14 nM.
As to “ACGCUUUAUGUAGGAUAUUCAGAGAAAGAGAAAGAAGAAGGACAUGAGGAUCACCCAUGUAAGAAGUAGAUAGAGAUGAUACAU”, the “apparent Kd” value under setting [3] was determined as 76.4 nM and the “apparent Kd” value under setting [4] amounted to 66.1 nM.
For “CAUUAACAUGAGGAUCACCCAUGUGAGGAUAUGAUAUUACUAGGACGGCUGUGAUCAAUCAGAAGGCACAUCUU”, the “apparent Kd” value under setting [3] was 25 nM and the “apparent Kd” value under setting [4] came out at 30 nM.
Turning to “AGCGGCGCAGACCACCGCAAAACCAGAAGGACAUGAGGAUCACCCAUGUAACAAAACAGGGCGAUGUAGGAUAUGGCAGACCCA”, the “apparent Kd” value turned out to be 13 nM under setting [3] and 13.7 nM under setting [4].
Consider “AGAGAAUACUCAGGAUAUCUGAAUAGAAAGAGAAGAGAAGGGAGACAUGAGGAUCACCCAUGUGAAGUCUUGAGACUACAUGGU”, for which the “apparent Kd” value under setting [3] is 366 nM and the “apparent Kd” value under setting [4] came to 426 nM.
The corresponding values for “GACAUGAGGAUCACCCAUGUACAUGAGGAUCACCCAUGUUCUGAGGAUAUAGAUGAGGAUCACCUCUAGAAGGCAGCGCGCGCG” are 251 nM and 202 nM.
Regarding “GUGCACAUUCGAGGAUAUCGGAGAGGACUCCUUCGAGAAGGCGAUUCGUGCCGUGUUAUUCUGGACAUGAGGAUCACCCAUGUG”, the “apparent Kd” value came to 45 nM under setting [1] and 28.7 nM under setting [2].
Regarding “GUCAGCUCGUGAGGAUAUACAACACUGCUUCGGAAGUGUAUUAAGAUCACAUGAGGAUCACCCAUGUAGAAGGCACGAGCUGAU”, the “apparent Kd” value runs as follows: under setting [3], 13.7 nM; under setting [4], 225 nM.
For the sequence “CUUCAACAAGGAUAUGCCAUGGAUCGACACUGUUACGCGAAACAUGAGGAUCACCCAUGUAGAAGGUGUUGAGA”, the “apparent Kd” value by setting is: under setting [3], 78.5 nM; under setting [4], 96.2 nM.
For “AAUUAAUUAAUUAAUUGCUGACAUACAUGAGGAUCACCCAUGUAGGAUAUCGUCAGGAAUACUGACGAGAAGGACAUAGUCAGC”, the “apparent Kd” value runs as follows: under setting [3], 14.9 nM; under setting [4], 16.3 nM.
For “AACUGACAUGAGGAUCACCCAUGUCAGGAUAUGCUUCAUAAAAUAAAAAUAAAAUGAUGCAGAAGGGACAUGGA”, in that order: 27.1 nM and 39.6 nM.
On to “UUCAGCUUGACAGGAUAUACAUGUCAGCGAAAGCUGACUAUCUUAAUAACAUGAGGAUCACCCAUGUAGAAGGGUCGAGCUGAA”, for which the “apparent Kd” value is, setting by setting: under setting [3], 16.4 nM; under setting [4], 25.6 nM.
Turning to “GUCAGACGAGGAUAUAGAUUUGAUAACAUGAGGAUCACCCAUGUGAUCGAUAGAUCAGAUUUAGAAGGCGUCUGAC”, the “apparent Kd” value by setting is: under setting [3], 410 nM; under setting [4], 458 nM.
For “CAGCACUGUCGAGAGGAUAUGCGGUGAUGGACAUGAGGAUCACCCAUGUUAGCGACAGCAUCACGGCAGAAGGCUCUGCUGCUGC”, the “apparent Kd” value by setting is: under setting [1], 59.4 nM; under setting [2], 16.9 nM.
Take “AACAGUACAGGAUAUACAUGAGGAUCACCCAUGUGAUAUUUAAGUGGCGUACCACAAAGUAGAAGGGUACUGGA”: the “apparent Kd” value runs as follows: under setting [3], 21.9 nM; under setting [4], 85.6 nM.
As for “CGAGUGUAAGGAUAUUCGGCACUAGGGACCACCCUAGUGUAGAAGAAGGUACAUGAGGAUCACCCAUGUGGUUA”, the “apparent Kd” value amounted to 369 nM under setting [3] and 428 nM under setting [4].
For “GACGGGAAUGAGAAGGGUCACAUGAGGAUCACCCAUGUGCUCUUCGCCGUGACAGGAUAUCAUUGCCGCCAGGUUAGAUUUUUG”, the “apparent Kd” value came out at 7.87 nM under setting [3] and 22.3 nM under setting [4].
Turning to “AGCUAGUCAGGAUAUACGAAAAUGUCCGAAGCUGAGAAGGGACAUGAGGAUCACCCAUGUAGAAGGGACUAGCA”, the “apparent Kd” value by setting is: under setting [3], 102 nM; under setting [4], 264 nM.
With “GGACGUCACAUUUACAUGAGGAUCACCCAUGUCGAAAGACAUGAGGAUAUGCUACCUAAUUGGUAGCAGAAGGCAUGGACGUCC”, the “apparent Kd” value is, setting by setting: under setting [1], 408 nM; under setting [2], 228 nM.
Turning to “UUUUUAUAAGAGAAGGAGGACUUCAUGAGGAUCACCCAUGUGUUAGUACUUAGGAUAUUUGAUAACAUGAGGAUCACCCAUGUC”, the “apparent Kd” value is, setting by setting: under setting [1], 31.4 nM; under setting [2], 28.1 nM.
“GGUACCAUCACAGGAUAUGCUAUGGUUUCCGUAGCAGAAGGGUGAUAACAUGAGGAUCACCCAUGUGGUACCGGGCGUGAGCCC”: the “apparent Kd” value runs as follows: under setting [1], 741 nM; under setting [2], 201 nM.
As to “GUCGUGUGAGGAUAUGGAUCGACGCAGUGACAGUCAGCGACCUAGAAGGCACAUGAGGAUCACCCAUGUAUGUG”, the “apparent Kd” value is, setting by setting: under setting [3], 54.6 nM; under setting [4], 97.5 nM.
The corresponding values for “GGUUAUUGCAAGGAUAUGCUUUUUUUUGAUAUUGCAGAAGGUGCAACAUGAGGAUCACCCAUGUUGGAGGGAUU” are 30.8 nM and 91.8 nM.
Consider “UACUUCCGAGGAUAUACAUGAGGAUCACCCAUGUGCUUCAGCAUCUAAUGAUGCAUGGGUAGAAGGCGGUAGUU”, for which the “apparent Kd” value runs as follows: under setting [3], 58.5 nM; under setting [4], 68.1 nM.
Regarding “UUUACAUACAUGAGGAUCACCCAUGUGUUCACCCAUGUAAAUCAGGAUAUAUAUAUAUAGAAUGUAUAGAAGGGAUAAUUUUUU”, the “apparent Kd” value worked out at 97.5 nM under setting [3] and 99.7 nM under setting [4].
For “GUAUCUUAUGAGAAGGCGAUCAUGAAACAUGAUCGAGGAUAUCAUGUAAACAUGAGGAUCACCCAUGUAUGGGUAUUAUGGUAC”, the “apparent Kd” value reads like this: under setting [1], 179 nM; under setting [2], 71.9 nM.
As to “GCUGUGGCAUGAGGAUAUGGUCACGUUUCGUGACCAGAAGGCAUGUCAAUAGACAUGAGGAUCACCCAUGUAGUUAACACAGCA”, the “apparent Kd” value runs as follows: under setting [1], 497 nM; under setting [2], 41.9 nM.
Take “AUUUUGUGAGGAUAUUAGUUUUAUGAUUGGAGGAGUUUGGCUGAGAAGGCACAUGAGGAUCACCCAUGUAAAUC”: the “apparent Kd” value reads like this: under setting [3], 35.3 nM; under setting [4], 41.1 nM.
For “GCAUCCAAAGUGAGGAUAUACCUCUGGAUACAUAGGUAGAAGGCACAUGAGGAUCACCCAUGUUCCUAGGAUGC”, the “apparent Kd” value is 31.6 nM under setting [3] and 43.1 nM under setting [4].
“UUACAGCAAGGAUAUACGGGCUGUGCUUUUCAUUUCUUACAACAUGAGGAUCACCCAUGUAGAAGGUGCAACAU”: the “apparent Kd” value stood at 32.6 nM under setting [3] and 73.7 nM under setting [4].
Consider “UACAUCACGUAAGGAUAUACACGGGUUUCAAGAGUAGAAGGUACAAACAUGAGGAUCACCCAUGUAGACAUGGUUAAUAUUGUA”, for which the “apparent Kd” value under setting [1] is 54.3 nM and the “apparent Kd” value under setting [2] came to 40.6 nM.
As to “UGGUGGAAGCAGGAUAUGCUAGAAGUGUAGAAUGCAGAAGGGCUAACAUGAGGAUCACCCAUGUAAGAGGUGUU”, the “apparent Kd” value turned out to be 319 nM under setting [3] and 237 nM under setting [4].
For the sequence “AGUGUGUGGCAGGAUAUUCCGGUCGUGAGUCGGGAAGAAGGGUCUACAUGAGGAUCACCCAUGUGAGCGGUUGA”, the “apparent Kd” value runs as follows: under setting [3], 317 nM; under setting [4], 360 nM.
With “GGGUACAUCGGAGGAUAUCAUUUAAAUACAUGAGGAUCACCCAUGUCGAUGGAGACAUCGGAGAUUGAGAAGGCCGAUGUACCG”, the “apparent Kd” value came to 7.9 nM under setting [1] and 5.57 nM under setting [2].
For the sequence “CACAUUUUAACAGGAUAUGUAUGGUUGCUUAUUAUUGCAAAUUCAAUUAUUACAGAAGGGUUAUACAUGAGGAUCACCCAUGUG”, the “apparent Kd” value runs as follows: under setting [1], 26.5 nM; under setting [2], 16.8 nM.
For “CGCUAUGACAUAGGAUAUUGGUACAUGAGGAUCACCCAUGUCAACUAUGGAAUAGAAUUAGUUGACAAGAAGGAUGUGGUAGCG”, the “apparent Kd” value by setting is: under setting [1], 47.2 nM; under setting [2], 10.3 nM.
The corresponding values for “AAGUUUGUACGAGGAUAUCAGUUGUUUCUAAAUUCAACAUGAGGAUCACCCAUGUAACAAUGGAGUGAGAAGGCGUGUGGGCAA” are 740 nM and 554 nM.
For “CUCAUGUGAGGAUAUGUGAUCAACCUUCUGUAUAGAUGAUGACAGAAGGCACAUGAGGAUCACCCAUGUAGAUC”, the “apparent Kd” value under setting [3] amounted to 68.9 nM and the “apparent Kd” value under setting [4] worked out at 57.1 nM.
As to “AUACUCAUGUAAGGAUAUGCAGCCGUCUCGGCUGCAGAAGGUACUAUAAUACAUGAGGAUCACCCAUGUCUCUCGCAUUGCGAG”, the “apparent Kd” value by setting is: under setting [1], 562 nM; under setting [2], 93.7 nM.
As for “AUAGAAAGAUUAAUAUGAUUACAUGAGGAUCACCCAUGUAUAUAGGAUAUCGACGUCAAUGACGUCGAGAAGGAUAUACAUAAU”, the “apparent Kd” value reads like this: under setting [3], 27.6 nM; under setting [4], 90.4 nM.
Turning to “UAUAUAUAGGCAGGAUAUACAUGUAUAUAUAAUUUUUUAUAUAUUAUUACAUGAGGAUCACCCAUGUAGAAGGGCCAUAUUAUA”, the “apparent Kd” value stood at 34.8 nM under setting [3] and 51 nM under setting [4].
As for “AGUUUACAUGAGGAUCACCCAUGUGAGGAUAUGGAAUCGCUGGCCGUAGCCAGUGGUUCCAGAAGGCGCGUGAU”, the “apparent Kd” value was 99 nM under setting [3] and 187 nM under setting [4].
For “UAGGUACAUGAGGAUCACCCAUGUGAGGAUAUAGAUGAAGAUUGCGAGAGGGAGAGGACUAGAAGGCACAGUGG”, in that order: 33.3 nM and 36.8 nM.
In the case of “GCAUGCAUAGCGAUAUGAUCGAGAGAUCAUGUCGCUAAAUUUAGAAGGACAUGAGGAUCACCCAUGUAGGAUAUGGGAGCAUGA”, the “apparent Kd” value under setting [1] was 44.6 nM and the “apparent Kd” value under setting [2] was 11.5 nM.
As for “AAAACAUGAGGAUCACCCAUGUAAAGAUCGGUUAAUGAAAGUGAGGAUAUACAAAAUUUUAUAGAGUAGAAGGCACUGGGUACA”, the “apparent Kd” value came out at 28.7 nM under setting [1] and 30.1 nM under setting [2].

In general, apparent Kd refers to a dissociation constant that holds for the conditions of the assay.

The values are drawn from the EternaBench riboswitch data.
